The test system of assay [1] is MDA-MB-231. Kind of assay: Induction of cell death in serum starved human MDA-MB-231 cells at 50 uM after 16 hrs by trypan blue dye exclusion assay. Format: functional. A digest of the protocol: (§1)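 Breast cancer line serum-starved 6 h, then exposed to compound (DMSO vehicle) for 16 h at a final 50 µM or 100 µM. Cells trypsinized, stained with Trypan blue and counted. Cell death expressed as percentage, relative to vehicle. Mean ± SEM of three independent experiments, paired comparison to DMSO control.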

Assay [2] concerns MDA-MB-231. In words: Induction of apoptosis in serum starved human MDA-MB-231 cells assessed as caspase-9 activation after 16 hrs by Western blotting method. The following applies: MDA-MB-231, 16 h. Format: functional, cell-based. An outline of the steps: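 MDA-MB-231 cells serum-starved 6 h, treated 16 h across a concentration series (about 12.5–125 µM), harvested; total and cleaved caspase-9 immunoblotted and quantified. Mean ± SEM of two independent experiments; significance versus paired DMSO condition.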
On the technique in general: Immunoblotting shows a protein as a band on a membrane.

Assay [3] relates to MDA-MB-231. Kind of assay: Induction of apoptosis in serum starved human MDA-MB-231 cells assessed as caspase-9 activation at 100 uM after 16 hrs by Western blotting method. Format: functional, cell-based. A digest of the protocol:
(§2)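 MDA-MB-231 cells serum-starved 6 h, then exposed to DMSO vehicle, etoposide, AVPI-NH₂ or analogs at one final concentration (50 or 100 µM, per line), harvested; caspase-3 and caspase-9 activation assessed by Western blotting. Quantification as mean ± SEM of three independent experiments.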

Assay [4] concerns MDA-MB-231. Kind of assay: Induction of cell death in serum starved human MDA-MB-231 cells at 100 uM after 16 hrs by trypan blue dye exclusion assay. Format: functional. A digest of the protocol:
as §1

For assay [5], the system named is MDA-MB-231. In words: Induction of apoptosis in serum starved human MDA-MB-231 cells assessed as caspase-3 activation at 100 uM after 16 hrs by Western blotting method. Format: functional, cell-based. A digest of the protocol: as §2
In assay [6] the test system is MDA-MB-231. Kind of assay: Induction of apoptosis in serum starved human MDA-MB-231 cells assessed as caspase-9 activation at 50 uM after 16 hrs by Western blotting method. Format: functional, cell-based. An outline of the steps: as §2
Assay [7] deals with MDA-MB-231. Kind of assay: Induction of apoptosis in serum starved human MDA-MB-231 cells assessed as caspase-3 activation at 50 uM after 16 hrs by Western blotting method. Format: functional, cell-based. A digest of the protocol: as §2

The source made the active and inactive calls. The calls are words filed in the database; no cut-off is given here.

The EC50 is the midpoint of the concentration-response curve. `C[C@H](N)C(=O)NNC(=O)N1CCC[C@H]1C(=O)NC(c1ccccc1)c1ccccc1`: the outcome in the assay on MDA-MB-231 [1], in the assay on MDA-MB-231 [3] and in the assay on MDA-MB-231 [5] was Active. In addition, in the assay with MDA-MB-231 [2], the EC50 was 73.4 µM. This compound yielded an Activity with MDA-MB-231 [4] of 50%.

In the case of `C=CCN(NC(=O)[C@H](C)N)C(=O)N1CCC[C@H]1C(=O)NC(c1ccccc1)c1ccccc1`, the outcome in the assay on MDA-MB-231 [1] was inactive. The outcome with MDA-MB-231 [3] and in the assay with MDA-MB-231 [5] was Active. The compound further returned an Activity in the assay on MDA-MB-231 [4] of 50%.

Regarding `C[C@H](N)C(=O)NN(C)C(=O)N1CCC[C@H]1C(=O)NC(c1ccccc1)c1ccccc1`, the result in the assay on MDA-MB-231 [1], in the assay with MDA-MB-231 [3] and with MDA-MB-231 [5] was Active. Moreover, in the assay on MDA-MB-231 [4], the Activity stood at 50%.

With `C[C@H](N)C(=O)NN(Cc1ccccc1)C(=O)N1CCC[C@H]1C(=O)NC(c1ccccc1)c1ccccc1`, the outcome in the assay with MDA-MB-231 [6], in the assay on MDA-MB-231 [1], in the assay with MDA-MB-231 [3], in the assay with MDA-MB-231 [7] and in the assay with MDA-MB-231 [5] was Active. Besides, the EC50 with MDA-MB-231 [2] turned out to be 50.2 µM. Besides, the Activity in the assay with MDA-MB-231 [4] is recorded as 50%.

In the case of `COc1cc([C@@H]2c3cc4c(cc3[C@@H](O[C@@H]3O[C@@H]5CO[C@@H](C)O[C@H]5[C@H](O)[C@H]3O)[C@H]3COC(=O)[C@H]23)OCO4)cc(OC)c1O` [ETOPOSIDE], in the assay with MDA-MB-231 [6], the outcome was inactive. In the assay on MDA-MB-231 [1], the Activity came to 50%. Also, the result in the assay with MDA-MB-231 [7] was Active.

Turning to `C#CCN(NC(=O)[C@H](C)N)C(=O)N1CCC[C@H]1C(=O)NC(c1ccccc1)c1ccccc1`, in the assay on MDA-MB-231 [1], the result was inactive. The result with MDA-MB-231 [3] and in the assay with MDA-MB-231 [5] was Active. For the same compound, the Activity with MDA-MB-231 [4] is on record as 50%.

For the origin of these results see ChEMBL document CHEMBL3352282, “Design and synthesis of novel azapeptide activators of apoptosis mediated by caspase-9 in cancer cells” (Bioorg Med Chem Lett, 2014).
